Screening results from PubChem BioAssay.
Env fusion inh: blocks HIV Env-driven cell-cell fusion | 1.1% of 360,000 active | HeLa-JRFL Env/CEM21 cell fusion, luciferase | AID 651610 | inhibition, % at 12.3 µM;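 active means mean replicate inhibition score of at least 50 and every replicate individually at or above 50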;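 further: 0% = plate neutral controls and 100% = maraviroc near 300 nM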
rRNA inh HTS: selective bacterial rRNA inhibition in E. coli; GFP signal change (wild-type ribosome), % (no concentration beside the values); 1.6% of 350,000 active; E. coli WT GFP vs humanized-ribosome RFP mutants, fluorescence, 24 h; active compounds read low; DMSO median 0, no signal -100; AID 720706;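 active means significant combined selectivity score with lowered wild-type GFP, culture density cut under 30%, mutant RFP and density less affected; inactive means any of these conditions unmet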
FN deposition inh: fibronectin deposition inhibition; AH1F fibroblasts, Alexa488-fibronectin deposition fluorescence, overnight; inhibition, % at 12.6 µM; 0.086% of 350,000 active; AID 743247;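 active means mean inhibition across replicates of 30% or more, regardless of how many single replicates reach that level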;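 further: positive control wells lacked labelled fibronectin entirely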
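Material – AH1F fibroblast monolayer, labelled fibronectin deposition · Reagent – labelled fibronectin 24 nM · Timing – 1 h adhesion, overnight exposure · Measured by – fluorescence at 485 nm excitation, 525 nm emission · Read-out – inhibition of fibronectin deposition signal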
miR122 inh: blocks miR-122 activity in Huh7 sensor cells; Huh7 miR-122 Renilla luciferase sensor, 48 h; neutral wells = 0, positive control = 100; activation (reporter increase), % at 12.5 µM; 0.3% of 340,000 active; AID 602342;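 active means mean replicate activation score at least 90 and every replicate individually at or above 90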;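 further: higher luciferase means less miR-122 activity so hits act as miR-122 inhibitors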
Vif inh: blocks HIV Vif function; 0.35% of 340,000 active; inhibition, % at 7.49 µM; HEK293T cells, Vif self-association by quenched fluorescence, imaging, 24 h; in the data active means inhibition above about 50%, passing the limit was not always enough
S100A4 MyoIIA: S100A4-myosin IIA interaction inhibition. P26447. S100A4/TAMRA-MyoIIA peptide fluorescence polarization. inhibition, % at 10.7 µM. 0.14% of 360,000 active;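 active means mean inhibition of at least 70% across replicates, with every replicate also reaching that level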
Target sequence (P26447 whole entry, looked up): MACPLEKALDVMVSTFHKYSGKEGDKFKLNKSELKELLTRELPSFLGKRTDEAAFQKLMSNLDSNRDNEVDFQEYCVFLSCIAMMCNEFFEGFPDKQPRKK
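Test system: S100A4 monomer protein. Medium: HEPES buffer with Ca2+, pH 7.2. Reagent: fluorescent myosin IIA peptide, 5 nM. Compound dosing: single-point compound testing. Timing: 5 min between mix addition and reading. Benchmarks: DMSO neutral and TFP positive wells.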
* = called active by the depositor; i = inactive; ? = inconclusive; . = no result shown; [ ] = dose if it differs, or a comment. Only some compounds are listed: those with a hit (about 2.6% of all), similar ones and a draw of the others.

SMILES	Env fusion inh	rRNA inh HTS	FN deposition inh	miR122 inh	Vif inh	S100A4 MyoIIA
CC(C)C#Cc1cnc2c(c1)C(=O)N([C@H](C)CO)C[C@@H](C)[C@H](CN(C)C(=O)Nc1cc(F)ccc1F)O2	6.6[16.7 µM]	-3.7	.	-4.9[16.7 µM]	.	6.0
O=C/C=C/c1ccc2c(c1)OCO2	11.2[16.7 µM]	.	.	.	.	-3.4
O=C(Nc1cccc(S(=O)(=O)Nc2ccc(Cl)cc2)c1)c1ccccn1	.	.	-11.4	129.3*	-4.8	3.0
CCCC(=O)Nc1ccc2c(c1)OC[C@@H](C)N(C(=O)CN(C)C)C[C@H](C)[C@@H](OC)CN(C)C2=O	58.6*[16.7 µM]	4.4	-14.0	.	.	0.3
CCN(CC)c1ccc(CC(=O)NC(C)Cc2ccccc2)cc1 (stereo not given)	.	.	.	-0.2	101.4*	.
CN(CC(=O)NC(=O)NCc1ccccc1)Cc1cccc(Cl)c1Cl	11.8	-37.6*	2.6	-2.5	-5.4	-2.9
O=C(Nc1cccc(Cl)c1)N[C@H]1CC[C@H](CCNC(=O)C2CCCC2)O[C@H]1CO	-8.4[16.7 µM]	-1.5	-5.7	43.7[16.7 µM]	.	131.9*
Cc1cc(C=O)c(C)n1-c1sc2c(c1C(=O)O)CCCC2	-11.7	.	-6.0	.	28.5	.
COc1ccc(OC)c(N(CC(=O)Nc2ccccc2)S(=O)(=O)c2ccccc2)c1	12.4	-15.0	-4.0	17.8	-7.2	-0.5
COc1ccccc1N(CC(=O)Nc1cccc(C(F)(F)F)c1)S(C)(=O)=O	-79.2	-25.0	.	3.0	5.7	4.0
CN(C)C(=O)C[C@H]1CC[C@@H]2[C@@H](COc3ccc(NC(=O)NCc4ccccc4)cc3C(=O)N2C)O1	16.3[16.7 µM]	2.0	-8.9	38.3[16.7 µM]	.	16.7
NCCOc1ccccc1OCCN	-6.3	16.6	-3.9	0.9	0.1	-2.0
COc1ccc(-c2cc(C(=O)NCCCN3CCCC3=O)c3ccccc3n2)cc1	i	-2.4	7.1	0.1	1.6	-4.3
Cc1ccc(-c2nnc(Nc3ccc(O)cc3)c3ccccc23)cc1S(=O)(=O)NCCO	16.3	-19.4	7.6	48.8	0.3	-2.3
COc1cc(-c2csc(C)n2)ccc1O	.	.	.	5.5	-2.1	.
CCCCNS(=O)(=O)c1ccc2nc(SCC(=O)c3ccccc3OC)[nH]c2c1	.	-45.4*	.	?	-8.9	-4.3
Cc1ncc(/C=C2\C(=O)Nc3ccccc32)[nH]1	0.9	-18.6*	3.6	.	.	7.2
COCC#Cc1ccc2c(c1)O[C@H](CN(C)Cc1ccc(F)cc1)[C@@H](C)CN([C@@H](C)CO)S2(=O)=O	-6.5[16.7 µM]	-23.9	-7.0	10.3[16.7 µM]	.	-1.1
O=C(NC(=O)N1CCN(c2ccccc2F)CC1)c1ccccc1	.	10.3	.	-4.5	88.5*	-2.4
COc1cc(OC)c(C2=NOC(C(=O)N3CCN(C(=O)c4ccco4)CC3)C2)cc1Cl (stereo not given)	28.8	-9.6	1.2	.	5.4	-4.8
Cc1onc(-c2c(F)cccc2Cl)c1C(=O)OCC(=O)NC(N)=O	-4.6	.	9.8	5.3	-1.2	4.5
COC(=O)C1=C(C)NC2=C(C(=O)CCC2)C1c1cn(Cc2ccc(Cl)cc2Cl)nc1-c1ccccc1 (stereo not given)	109.6*	.	0.5	4.7	.	.
CC(C)CC#Cc1ccc2c(c1)O[C@@H](CN(C)C(=O)Cc1ccccc1)[C@H](C)CN([C@@H](C)CO)S2(=O)=O	23.3[16.7 µM]	-5.9	-10.0	5.1[16.7 µM]	.	1.3
O=C(CCNS(=O)(=O)c1cccc2nonc12)NC1CCCc2ccccc21 (stereo not given)	-2.9	.	35.5*	24.6	-25.7	.
Cc1ccc(S(=O)(=O)N(CC(=O)NCc2ccco2)C2CCCCC2)cc1	.	-28.1*	.	5.8	.	-9.7
SMILES	Env fusion inh	rRNA inh HTS	FN deposition inh	miR122 inh	Vif inh	S100A4 MyoIIA
COc1ccc(Nc2nc(N)nc(CSC(=S)N3CCCCC3)n2)cc1	-10.4	-31.8	-2.4	-3.3	2.0	-2.3
Cc1ccc(C(=O)N/C(=C\c2sccc2C)C(=O)NCc2ccco2)cc1	.	.	.	.	50.9*	.
CC(NC(=O)Cc1cccs1)C(c1cccs1)N1CCN(c2ccccc2F)CC1 (stereo not given)	61.7*	.	-1.6	0.0	.	.
CN(C)C(=O)C[C@@H]1C[C@@H]2c3cc(NC(=O)c4ccc5c(c4)OCO5)ccc3O[C@@H]2[C@@H](CO)O1	.	1.5	-5.0	6.7[16.7 µM]	.	6.6
COc1ccc(-n2cc(-c3ccc(C)cc3)[n+]3c2SCC3)cc1	117.6*	.	.	.	4.2	.
CC(=O)N(C)C[C@H]1Oc2cc(-c3cccnc3)ccc2S(=O)(=O)N([C@H](C)CO)C[C@H]1C	26.1[16.7 µM]	5.2	-1.2	-7.8[16.7 µM]	.	-4.4
Cc1ccc(S(=O)(=O)NCc2csc(C)n2)cc1	-6.5	1.7	2.5	6.1	3.9	-2.7
CNC[C@@H]1Oc2c(NS(C)(=O)=O)cccc2C(=O)N(C)C[C@H]1C	.	0.2	1.3	.	.	.
CC(C)NC(=O)N(C)C[C@H]1OCCCC[C@@H](C)Oc2ccc(NS(=O)(=O)c3ccc(Cl)cc3)cc2C(=O)N([C@@H](C)CO)C[C@@H]1C	-9.9[16.7 µM]	0.1	1.9	-2.8[16.7 µM]	.	-1.6
CSc1ccccc1NC(=O)c1ccc(CN2CCOCC2)cc1	-5.7	2.8	-21.6	-0.3	0.1	1.0
FC(F)(F)c1ccc(NC(=S)NC2CCCCC2)cc1	-8.6	-53.5*	19.9	60.8	-6.5	-5.9
Cc1cccc(COCC(CC(C)C)N2CCN(C(=O)c3ccc(C(C)(C)C)cc3)CCC2=O)c1 (stereo not given)	59.8*	2.4	-1.0	0.2	-20.4	0.8
O=C(Cc1ccc(-c2ccccc2)cc1)NCc1ccccc1	1.4	.	-23.3	65.7	53.7*	.
Cc1cc(Oc2ccccc2)nc(-c2ccccc2O)n1	.	.	.	-6.8	-9.0	.
Cc1ccc(C2=NN3C(C(=O)c4ccccc4)Oc4ccccc4C3C2)cc1 (stereo not given)	-131.7	.	-8.3	114.2*	-4.3	.
C[C@H](CO)N1C[C@H](C)[C@@H](CN(C)C(=O)Cc2cccnc2)Oc2ncc(/C=C/c3ccccc3)cc2C1=O	.	-5.2	3.9	4.0[16.7 µM]	.	-3.5
CCc1ccc(-c2cc(C(=O)N/N=C/c3ccco3)[nH]n2)cc1	3.6	-19.6*	5.2	.	-6.0	-2.0
Cc1ccc(OCC(=O)Nc2ccccc2-c2ccccc2NC(=O)COc2ccc(C)cc2)cc1	91.1*	.	6.6	.	0.4	.
